Results taken from publication PMC3770484 (European journal of medicinal chemistry, 2013).

Experiments:
[1] = tested on: tubulin (colchicine site); experiment: Inhibition of [3H]colchicine binding to tubulin; conditions: tubulin 1 μM, [3H]colchicine 5 μM, 10 min at 37 °C, ± SD
Summary of the method: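 Tritiated colchicine (5.0 μM) incubated with 1.0 μM tubulin and test compound at 5.0 or 1.0 μM for 10 min at 37 °C. At this point about 40-60% of maximum colchicine binding occurs in controls. Percent inhibition of binding reported. Compounds inhibiting by more than 80% at 5 μM were retested at 1 μM.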

[2] = tested on: human tumor cell line panel (A549, KB, KBvin, and DU145); experiment: SRB cytotoxicity, range over the whole HTCL panel; format: cell-based; conditions: read-out: GI50 range over HTCL panel
Summary of the method: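 Sulforhodamine B growth assay on human A-549, KB, DU145 and KBvin lines; KBvin is a vincristine-resistant, P-gp-expressing KB subline. Paclitaxel served as reference.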

SMILES | Inhibition of colchicine binding (%) inhibition ([1]; inhibitor at 1 μM) [%] | Inhibition of colchicine binding (%) inhibition ([1]; inhibitor at 5 μM) [%] | GI50 [2] [nM]
COc1ccc(/C=C\c2cc(OC)c(OC)c(OC)c2)cc1O [CA4, combretastatin A-4] | 90 ± 0.2 | 98 ± 0.6 | –
COc1ccc2c(c1)CCCN2c1nc(Cl)nc2ccccc12 [Compound 6d, N-(2′-Chloroquinazol-4′-yl)-6-methoxy-1,2,3,4-tetrahydroquinoline] | – | – | 1.5 to 1.7
